In ChEMBL document CHEMBL1138258, “Optimizing cell permeation of an antibiotic resistance inhibitor for improved efficacy” (J Med Chem, 2007):

Columns and labels:
[1] = Dissociation constant, pKa of the compound; type: physicochemical
Summary of the method: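 UV spectrophotometric determination on 10^-4 M aqueous solutions, by two methods. First, spectra were recorded at pH between 2 and 12 with ionic strength fixed at 0.01. Second, solutions at pH 2 (0.5 N HCl) were titrated with 0.5 N NaOH up to pH 12. pKa was derived with the Henderson-Hasselbalch equation and absorption-spectra extrapolation.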

[2] = tested on: Escherichia coli; test: Antibacterial activity against Escherichia coli K12 JM109 overexpressing beta-lactamase; type: functional
Summary of the method: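 Broth microdilution in Mueller Hinton broth against E. coli K12 JM109 overexpressing AmpC from a heat-sensitive pOGO plasmid. Ampicillin MIC determined with and without boronic acids; final inoculum 5 × 10^5 CFU/mL; DMSO below 5%.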

Compound	pKa [1]	MIC [2]
O=CN(C=O)Cc1ccc2sc(B(O)O)cc2c1	6.39	92 µM
OCCN(CCO)Cc1ccc2sc(B(O)O)cc2c1	6.39	–
O=CNCc1ccc2sc(B(O)O)cc2c1	6.6	–
O=[N+]([O-])c1cccc(NCc2ccc3sc(B(O)O)cc3c2)c1	6.39	78 µM
OB(O)c1cc2cc(CNc3ccc(C(O)(C(F)(F)F)C(F)(F)F)cc3)ccc2s1	6.39	–
OB(O)c1cccc(NCc2ccc3sc(B(O)O)cc3c2)c1	6.39	–
CC(=O)c1ccc(NCc2ccc3sc(B(O)O)cc3c2)cc1	6.39	314 µM
O=C(O)c1cccc(NCc2ccc3sc(B(O)O)cc3c2)c1	6.39	–
O=C(O)CNCc1ccc2sc(B(O)O)cc2c1	6.39	92 µM
Nn1cn[n+](Cc2ccc3sc(B(O)O)cc3c2)c1	6.39	117 µM
OB(O)c1cc2cc(CSc3ccccc3)ccc2s1	6.39	84 µM
OB(O)c1cc2cc(COCc3ccccc3)ccc2s1	6.39	–
OB(O)c1cc2cc(COc3ccc(Cl)c(Cl)c3)ccc2s1	6.39	–
Cc1ccc2sc(B(O)O)cc2c1	6.39	117 µM
OB(O)c1cc2ccccc2s1	6.39	359 µM
OB(O)c1cc2cc(CNc3ccc(N4CCOCC4)cc3)ccc2s1	6.39	–
OB(O)c1cc2cc(Cn3ccnc3)ccc2s1	6.39	94 µM
OCc1ccc2sc(B(O)O)cc2c1	6.39	–
OB(O)c1cc2cc(COc3ccccc3)ccc2s1	6.39	–
OB(O)c1cc2cc(CNc3ccc(Cl)c(Cl)c3)ccc2s1	6.39	147 µM
COc1ccc(NCc2ccc3sc(B(O)O)cc3c2)cc1OC	6.39	–
OB(O)c1cc2cc(CBr)ccc2s1	6.39	–
OB(O)c1cc2cc(CN3CCNCC3)ccc2s1	6.39	–
CC1(C)S[C@@H]2[C@H](NC(=O)[C@H](N)c3ccccc3)C(=O)N2[C@H]1C(=O)O [AMPICILLIN]	–	512 µg/mL
